According to ChEMBL document CHEMBL2424651, “Synthesis and antiproliferative activity of new cytotoxic tri- and tetraazabenzo[3,2-a]fluorene-5,6-dione derivatives” (Bioorg Med Chem Lett, 2013):

Key:
NCI-H460 = assay: Cytotoxicity against human NCI-H460 cells after 48 hrs by resazurin dye assay; assay type: functional, cell-based; settings: NCI-H460, 48 h
How it was run: (§1)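 Cells were seeded in the supplier-recommended growth medium and grown 24 h at 37 °C/5% CO2, with density set per line to give a linear signal. Compound exposure was 48 h in total. Resazurin (0.2 mg/mL in DPBS) was added for the final 3 h, and fluorescence was read at 590 nm. Data were expressed as % efficacy against non-treated cells and cell-free blanks on each plate. EC50 came from non-linear regression.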

SK-OV-3 [1] = assay: Cytotoxicity against human SKOV3 cells after 48 hrs by resazurin dye assay; assay type: functional, cell-based; settings: SK-OV-3, 48 h; how it was run: as §1
[2] = Cytotoxicity against human KB/HeLa cells after 48 hrs by resazurin dye assay; assay type: functional, cell-based; how it was run: as §1
SK-OV-3 [3] = assay: Cytotoxicity against human SKOV3 cells at 31.6 uM after 48 hrs by resazurin dye assay; assay type: functional; settings: SK-OV-3, 48 h

SMILES	EC50 (NCI-H460)	EC50 (SK-OV-3 [1])	EC50 [2]	inhibition at 31.6 µM (SK-OV-3 [3])
O=C1C(=O)c2c(nc3ccccn23)-c2ccncc21	0.242 µM	0.498 µM	0.244 µM	–
O=C1C(=O)c2c(nc3ccc(Cl)cn23)-c2ccncc21	0.342 µM	0.525 µM	0.394 µM	–
O=C1/C(=N\OCCO)c2cnccc2-c2nc3ccccn3c21	0.521 µM	2.06 µM	0.532 µM	–
CN(C)CCO/N=C1\C(=O)c2c(nc3ccccn23)-c2ccncc21	0.414 µM	0.931 µM	0.406 µM	–
CN(C)CCN(C)c1cc2c(cn1)C(=O)C(=O)c1c-2nc2ccc(Cl)cn12	2.14 µM	–	2.8 µM	< 30%
O=C1C(=O)c2c(nc3ccccn23)-c2cnccc21	0.62 µM	1.22 µM	0.917 µM	–
O=C1/C(=N\OCCO)c2ccncc2-c2nc3ccccn3c21	3.88 µM	14.7 µM	4.35 µM	–
CN(C)CCO/N=C1\C(=O)c2c(nc3ccccn23)-c2cnccc21	2.67 µM	2.93 µM	6.15 µM	–
O=C1C(=O)c2c(nc3ccccn23)-c2ncncc21	0.337 µM	0.283 µM	0.145 µM	–
COc1cccc2c1C(=O)c1c(O)c3c(c(O)c1C2=O)C[C@@](O)(C(=O)CO)C[C@@H]3O[C@H]1C[C@H](N)[C@H](O)[C@H](C)O1 [DOXORUBICIN]	0.04 µM	0.29 µM	0.25 µM	–
O=C1c2c(O)ccc(O)c2C(=O)c2c(NCCNCCO)ccc(NCCNCCO)c21 [MITOXANTRONE]	0.03 µM	–	0.42 µM	–
